Tests used:
Assay type in all cases: functional
SW1573 = assay: Growth inhibition of human SW1573 cells after 48 hrs by SRB assay; conditions: SW1573, 48 h
Method in brief: (§1)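 Cells maintained in RPMI 1640 with 5% heat-inactivated fetal calf serum and 2 mM L-glutamine at 37 °C, 5% CO₂, humidified air. Exponentially growing cells trypsinized and resuspended in medium containing penicillin G (100 units/mL) and streptomycin (0.1 mg/mL). Single-cell suspensions with >97% viability by trypan blue exclusion counted, diluted and seeded into 96-well plates.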

WiDr = assay: Growth inhibition of human WiDr cells after 48 hrs by SRB assay; method in brief: as §1
[1] = Growth inhibition of human HBL100 cells after 48 hrs by SRB assay; conditions: HBL-100, 48 h; method in brief: as §1
HeLa = assay: Growth inhibition of human HeLa cells after 48 hrs by SRB assay; method in brief: as §1

Row | Structure (SMILES) | GI50 (SW1573) [nM] | GI50 (WiDr) [µM] | GI50 [1] [nM] | GI50 (HeLa) [nM]
1 | CC1OC2=C(C(=O)C(=O)c3cccc(O)c32)C1(C)C (configuration not stated) | 2400 | 19 | 2200 | 1900
2 | CC1OC2=C(C(=O)C(=O)c3c(O)cccc32)C1(C)C (configuration not stated) | 990 | 5.2 | 540 | 1900
3 | CC1C2=C(OC1(C)C)c1c(O)cccc1C(=O)C2=O (configuration not stated) | 1300 | 2.1 | 2000 | 900
4 | CC1C2=C(OC1(C)C)c1cccc(O)c1C(=O)C2=O (configuration not stated) | 480 | 16 | 340 | 1800
5 | C=C(C)C1CC2=C(O1)c1c(O)cccc1C(=O)C2=O (configuration not stated) | 2700 | 26 | 3000 | 3000
6 | CC1(C)C2=C(OC1CI)c1c(O)cccc1C(=O)C2=O (configuration not stated) | 1600 | 1.8 | 1800 | 1600
7 | CC1(C)C2=C(OC1CI)c1cccc(O)c1C(=O)C2=O (configuration not stated) | 800 | 1.9 | 460 | 1500
8 | C=C(C)C1CC2=C(O1)c1cccc(O)c1C(=O)C2=O (configuration not stated) [LANTALUCRATIN B] | 1000 | 2.2 | 460 | 210

Reference: ChEMBL document CHEMBL3232878, “QSAR on antiproliferative naphthoquinones based on a conformation-independent approach” (2014)
